MC4R barr agon: agonists of human melanocortin 4 receptor (MC4R) beta-arrestin; activation, % at 8.9 µM; hit rate 0.98% among 360,000; AID 540308; U2OS MC4R beta-arrestin complementation, luminescence; percent of melanotan II response, DMSO zero;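 active = activation above a per-plate cutoff, the mean activation of sample wells on that plate plus 3 SD, cut at about 8% in these data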
Target sequence (P32245 whole entry, looked up): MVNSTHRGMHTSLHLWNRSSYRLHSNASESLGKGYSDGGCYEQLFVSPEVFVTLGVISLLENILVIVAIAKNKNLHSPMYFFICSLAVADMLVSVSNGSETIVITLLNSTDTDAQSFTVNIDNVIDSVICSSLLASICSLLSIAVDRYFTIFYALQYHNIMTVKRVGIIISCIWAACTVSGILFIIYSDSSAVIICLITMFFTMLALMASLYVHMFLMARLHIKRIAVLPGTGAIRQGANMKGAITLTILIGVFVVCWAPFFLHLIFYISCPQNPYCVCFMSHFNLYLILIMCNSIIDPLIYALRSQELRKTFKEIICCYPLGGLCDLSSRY
Calb FLC: C. albicans growth modulation with fluconazole; C. albicans CaCi-2 + fluconazole, Alamar Blue growth, 48 h; growth inhibition, % (test concentration not listed); hit rate 0.57% among 300,000;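 active = growth inhibition above about 58% in most replicates, limit read from the data, passing the limit was not always enough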;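 note: all wells also contain fluconazole at 8 µg/ml as a sub-toxic cotreatment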
H9c2 TAG inh: reduces triacylglycerol accumulation in H9c2 cells. Nile Red lipid (TAG) fluorescence; cells loaded with 200 µM oleic acid. AID 651582. inhibition, % at 12.5 µM. hit rate 0.66% among 230,000;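 active = pattern-corrected inhibition of lipid staining of at least 50% with the nuclear-stain viability signal not falling by more than 50%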
MC4R antag cAMP: human MC4R antagonism in cAMP assay; hit rate 0.48% among 360,000; P32245; AID 540295; inhibition, % at 6.5 µM; MC4R-expressing cells, MTII-stimulated cAMP, LANCE TR-FRET;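 active = inhibition above its plate's cutoff, the mean of tested wells on that plate plus 3 SD, cut at about 29% in these data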
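system = U2OS cells with stable human MC4R expression | also added = Melanotan II challenge after compound preincubation | dosing = one concentration, 6.5 µM nominal | incubation = compound 30 min, challenge 1 h, detection 1 h | measured by = TR-FRET with Eu-cAMP and labeled anti-cAMP, 671 nm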
GalR3 antag: human GalR3 antagonism; hit rate 0.44% among 360,000; O60755; HEK293 GalR3-CNG cAMP membrane potential fluorescence; galR3 body fused to GalR1 C-terminus; inhibition, % at 3 µM;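 active = inhibition above the screen-wide average plus 3 SD, cut at about 13% in these data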;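 note: forskolin and galanin both at EC90 stimulate the cells; cAMP rise reported by CNG channel membrane potential dye signal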
Target sequence (O60755 1-299 limits assumed): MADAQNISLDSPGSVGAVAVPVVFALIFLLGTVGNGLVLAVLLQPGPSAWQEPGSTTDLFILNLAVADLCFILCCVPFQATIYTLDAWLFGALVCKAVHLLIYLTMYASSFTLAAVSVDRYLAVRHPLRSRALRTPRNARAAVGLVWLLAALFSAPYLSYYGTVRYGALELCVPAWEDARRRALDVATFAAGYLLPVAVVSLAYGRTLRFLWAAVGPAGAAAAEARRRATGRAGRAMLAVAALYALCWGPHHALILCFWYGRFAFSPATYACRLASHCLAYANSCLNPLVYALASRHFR
Efflux pump inh: inhibitors of Candida antifungal efflux pumps expressed in yeast | AID 485275 | inhibition, % at 10 µM | S. cerevisiae Candida pump triplex, Nile Red efflux | hit rate 0.44% among 330,000;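 active = plate passing quality check with inhibition over a set limit, or well fluorescence over plate mean plus 4 SD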;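 note: Nile Red retained in pooled yeast measured as flow cytometry median fluorescence; higher means more Nile Red kept so more efflux inhibition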
Yeast cmpd fluor: counter-screen for efflux pump inhibitors: compound fluorescence. shares compounds with Efflux pump inh. fluorescence ratio to DMSO, % at 10 µM. S. cerevisiae AD/pABC3, flow cytometry. hit rate 4% among 1,700;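 active = fluorescence ratio to DMSO above its plate's cutoff, the plate mean ratio plus 5 SD, cut at about 210% in these data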;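 note: unstained yeast with no Nile Red so the signal is compound autofluorescence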
Mdr1 pump inh: Candida Mdr1 efflux pump inhibition. shares compounds with Efflux pump inh. S. cerevisiae AD/CaMDR1, Nile Red efflux, flow cytometry. inhibition, % at 10 µM. hit rate 1% among 1,700. AID 588518; in the data active = inhibition above about 26%;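 note: higher means more Nile Red retained so more efflux inhibition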
CaCdr2 efflux inh: inhibitors of Candida albicans Cdr2 efflux pump. shares compounds with Efflux pump inh. S. cerevisiae AD/CaCDR2, Nile Red retention, flow cytometry. Nile Red retention ratio vs DMSO, % at 10 µM. hit rate 4% among 1,700. AID 588520; in the data active = Nile Red retention ratio vs DMSO above about 190%;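 note: higher ratio means more blocking of Cdr2 efflux of the dye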
Cdr1 pump inh: blocks the Candida albicans Cdr1 efflux pump in yeast. shares compounds with Efflux pump inh. inhibition, % at 10 µM. hit rate 1% among 1,700. S. cerevisiae AD/CaCDR1, Nile Red efflux, flow cytometry;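 active = inhibition above the screen-wide mean plus twice its standard deviation, cut at about 32% in these data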
Hits are given with their value; - = inactive; . = not tested or not shown; + = active, no number. Only some compounds are listed: those with a hit (about 2.9% of all), similar ones and a draw of the others.

SMILES	MC4R barr agon	Calb FLC	H9c2 TAG inh	MC4R antag cAMP	GalR3 antag	Efflux pump inh	Yeast cmpd fluor	Mdr1 pump inh	CaCdr2 efflux inh	Cdr1 pump inh
CCn1ncc(/C=N\NC(=O)COc2cc(C)cc(C)c2)c1C	-	-	.	-	-	13	-	-	-	-
O=C(c1ccc2c(c1)OCO2)N1CCC2(CC1)Oc1ccc(F)cc1C(=O)C21CC(c2ccc(Cl)cc2)=NO1 (configuration not stated)	-	-	-	-	-	23	-	26	-	-
Cc1ccc(C)c(S(=O)(=O)Nc2ccc(O)c(Sc3ncn[nH]3)c2)c1	-	-	-	-	-	-	-	-	-	-
COc1ccc2[nH]cc(C(=O)CN3CCC(C)CC3)c2c1	-	-	.	-	-	8.2	-	-	-	-
CCN(CC)c1ccc2c(Cl)c(Br)c(=O)oc2c1	-	-	-	-	.	8.6	452	-	504	-
Cc1csc(-c2nc3ccccc3n2C(C(=O)NC(C)(C)C)c2ccccc2)c1 (configuration not stated)	.	.	.	.	-	.	.	.	.	.
COc1ccc(S(=O)(=O)N2CCOC2CNC(=O)C(=O)NCc2ccc3c(c2)OCO3)cc1OC (configuration not stated)	-	-	-	-	-	-	-	-	-	-
CCCCNc1nc2c(c(=O)[nH]c(=O)n2C)n1CCCc1ccccc1	-	.	-	-	-	.	.	.	.	.
CN(C)c1ccc(/C=N/NC(=O)c2nnn(-c3nonc3N)c2COc2ccc(F)cc2)cc1	-	-	-	-	-	-	-	-	-	-
O=C(COC(=O)c1ccc2c(c1)OCCO2)Nc1cccc(S(=O)(=O)N2CCOCC2)c1	-	-	-	-	-	0.5	-	-	-	-
COC(=O)c1nn(-c2cccc(C(F)(F)F)c2)ccc1=O	-	-	.	-	-	-	.	.	.	.
COc1ccc(CCNC(=O)C2=CCN(S(=O)(=O)c3ccc(F)cc3)CC2)cc1OC	-	-	.	-	-	0.4	-	-	-	-
Oc1ccc(/C=N/Nc2ccnc3cc(Cl)ccc23)c(O)c1O	-	-	.	-	-	-	.	.	.	.
O=C(C=Cc1ccc(OCc2ccccc2)cc1)c1c(F)cccc1F	.	.	.	.	-	.	.	.	.	.
CCN(CC)c1ccc(/C=c2\sc3nnc(-c4ccccc4Cl)n3c2=O)cc1	-	-	-	-	-	0.7	271	-	-	-
c1ccc(CN(Cc2ccco2)C(c2ccncc2)c2nnnn2C2CCCC2)cc1 (configuration not stated)	-	-	.	-	-	0.6	-	-	-	-
c1csc(-c2nc3c4ccccc4c4ccccc4c3[nH]2)c1	-	-	-	-	-	0.4	-	-	-	-
COc1ccc(S(=O)(=O)N2CCCCC2)cc1NC(=O)c1ccc(CS(C)(=O)=O)cc1	-	.	-	-	-	1.1	-	-	-	-
CCc1ccc(-n2c(=O)c3ccccc3n(CC(=O)NCc3ccco3)c2=O)cc1	-	-	-	-	-	0.8	-	-	-	-
CC[n+]1c(/C=C/c2ccc(OC)c(OC)c2)ccc2ccccc21	-	-	-	-	-	0.7	-	-	-	-
Cn1cc([N+](=O)[O-])c(C(=O)Nc2sc3c(c2C#N)CCC3)n1	-	-	.	-	-	-	-	-	-	-
COc1cc(C(=O)NC(=S)Nc2ccc3c(c2)C(=O)N(C)C3=O)cc(OC)c1OC	-	-	.	-	-	12	-	-	-	-
COc1cc(C#Cc2c(-c3cncn3C)n(C)c3ccc(Br)cc23)cc(OC)c1	-	.	-	-	-	-	.	.	.	.
O=C1C=CC(=O)N1c1cccc(-c2ccccc2)c1	-	-	-	48	-	2.6	-	-	-	-
CCOc1ccc(-c2c(C(=O)N/N=C(\C)c3ccccc3OC)nnn2-c2nonc2N)cc1	-	-	.	-	-	-	-	-	-	-
SMILES	MC4R barr agon	Calb FLC	H9c2 TAG inh	MC4R antag cAMP	GalR3 antag	Efflux pump inh	Yeast cmpd fluor	Mdr1 pump inh	CaCdr2 efflux inh	Cdr1 pump inh
CSc1nc(=O)[nH]nc1Sc1ccccc1	-	.	-	-	-	.	.	.	.	.
O=C(N/N=C/c1cccs1)c1ccc2c(c1)OCO2	-	-	.	-	-	11	-	-	-	-
CCCCc1ccc(-c2csc(/C(C#N)=C\c3ccco3)n2)cc1	-	-	-	-	-	0.6	-	-	-	-
Cc1cc(C(=O)NC2CC(C)(C)Cc3c2cnn3-c2cccc(F)c2)n(C)n1 (configuration not stated)	-	-	-	-	-	-	-	-	-	-
Nc1[nH]n2c(=O)c3c(nc2c1N=Nc1ccc(Cl)cc1)CCCC3	-	-	-	-	-	-	.	.	.	.
Cc1cc(C(=O)NC2CC(C)(C)Cc3c2cnn3-c2ccc(F)cc2)no1 (configuration not stated)	-	-	-	-	-	-	-	-	-	-
O=C(Nc1ccc(Nc2ccccc2)cc1)C(Cl)Cl	-	-	-	-	-	20	-	-	-	-
COc1ccc(/C=C/C(=O)Nc2cccc(S(=O)(=O)N3CCCC3)c2)cc1OC	-	-	-	-	-	1.1	-	-	-	-
C/C(=N\OCC(=O)Nc1nc2ccccc2s1)c1ccccc1	-	-	.	-	-	-	.	.	.	.
COc1ccc(-n2c(Cc3cccn3C)nnc2SCC(=O)Nc2ccccc2F)cc1	-	-	-	-	-	-	-	-	-	-
Cc1ccc(-c2cc(NC(=O)Cc3c[nH]c4ccccc34)ccc2N(C)c2cccnc2)cc1	.	.	.	.	-	.	.	.	.	.
CCOc1ccc(NC(=O)CSc2nnc(Cc3cccn3C)n2-c2ccc(F)cc2)cc1	-	-	-	-	-	-	-	-	-	-
Cc1nc(SCc2nc3ccccc3[nH]2)c2oc3ccccc3c2n1	-	-	-	-	-	-	.	.	.	.
COc1ccc(NC(=O)CSc2nnc(Cc3cccn3C)n2-c2ccc(F)cc2)cc1	-	-	-	-	-	-	.	.	.	.

Screening data from PubChem.
